Test results reported in ChEMBL document CHEMBL1124517, “Nucleosides of azathioprine and thiamiprine as antiarthritics” (J Med Chem, 1989).

Experiments:
Rattus norvegicus [1] = species on record: Rattus norvegicus; assay: Compound was tested for lethal dose at day 16 against rat; format: ADME, organism-based; settings: in vivo
How it was run: (§1)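 Female Lewis rats (starting weight 190 ± 10 g) with adjuvant-induced arthritis. Compound was milled into rodent chow and given in the diet (mg/kg/day) from the day of adjuvant injection for 14 days. Weight change and deaths were scored on day 16. The highest nontoxic dose was the highest dose without significant weight loss. LD50 was the dietary dose killing 50% by day 16. Some values are approximate, from two dose levels.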

Rattus norvegicus [2] = species on record: Rattus norvegicus; assay: Compound was tested for dose at which there was no significant weight loss in rat at day 16; format: functional; how it was run: as §1
Rattus norvegicus [3] = species on record: Rattus norvegicus; assay: Antiarthritic activity in rat determined by adjuvant arthritis assay in rat; format: functional
How it was run: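 Female Lewis rats, starting weight 190 ± 10 g, adjuvant-induced arthritis. Compound milled into rodent diet, dosed as mg/kg/day in diet from the day of adjuvant injection for 14 days. Arthritic score and weight change assessed on day 16. ED50 is the dose giving a 50% reduction in arthritic score relative to untreated animals.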

Compound | LD50 (Rattus norvegicus [1]) | Highest nontoxic dose (Rattus norvegicus [2]) | ED50 (Rattus norvegicus [3])
Nc1nc2nc[nH]c2c(=S)[nH]1 [THIOGUANINE] | 20 mg kg-1 (day in diet)-1 | 10 mg kg-1 (day in diet)-1 | 10 mg kg-1 (day in diet)-1
Sc1ncnc2nc[nH]c12 [MERCAPTOPURINE ANHYDROUS] | 25 mg kg-1 (day in diet)-1 | 20 mg kg-1 (day in diet)-1 | 20 mg kg-1 (day in diet)-1
Cn1cnc([N+](=O)[O-])c1Sc1ncnc2c1ncn2[C@H]1C[C@H](O)[C@@H](CO)O1 | > 270 mg kg-1 (day in diet)-1 | 100 mg kg-1 (day in diet)-1 | 64 mg kg-1 (day in diet)-1
Cn1cnc([N+](=O)[O-])c1Sc1nc(N)nc2[nH]cnc12 [THIAMIPRINE] | 60 mg kg-1 (day in diet)-1 | 30 mg kg-1 (day in diet)-1 | 19 mg kg-1 (day in diet)-1
Cn1cnc([N+](=O)[O-])c1Sc1ncnc2nc[nH]c12 [AZATHIOPRINE] | 150 mg kg-1 (day in diet)-1 | 48 mg kg-1 (day in diet)-1 | 21 mg kg-1 (day in diet)-1
Cn1cnc([N+](=O)[O-])c1Sc1nc(N)nc2c1ncn2[C@H]1C[C@H](O)[C@@H](CO)O1 | 100 mg kg-1 (day in diet)-1 | 50 mg kg-1 (day in diet)-1 | 38 mg kg-1 (day in diet)-1
Cn1cnc([N+](=O)[O-])c1Sc1ncnc2c1ncn2[C@@H]1O[C@H](CO)[C@@H](O)[C@H]1O | 200 mg kg-1 (day in diet)-1 | 180 mg kg-1 (day in diet)-1 | 68 mg kg-1 (day in diet)-1
Cn1cnc([N+](=O)[O-])c1Sc1nc(N)nc2c1ncn2[C@@H]1O[C@H](CO)[C@@H](O)[C@H]1O | 50 mg kg-1 (day in diet)-1 | 50 mg kg-1 (day in diet)-1 | 36 mg kg-1 (day in diet)-1
